# SENP6 block: blocks the human protease SENP6; 330,000 tested, 1.8% active; Q9GZR1; AID 2599; inhibition, % at 10 µM; Recombinant SENP6 catalytic domain, aminoluciferin luminescence;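 active = inhibition above about 50% at the single tested dose, limit read from the data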;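 also: plate controls were DMSO wells with enzyme for no effect and DMSO wells lacking enzyme for full effect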
# Target sequence (Q9GZR1 628-1112 limits assumed): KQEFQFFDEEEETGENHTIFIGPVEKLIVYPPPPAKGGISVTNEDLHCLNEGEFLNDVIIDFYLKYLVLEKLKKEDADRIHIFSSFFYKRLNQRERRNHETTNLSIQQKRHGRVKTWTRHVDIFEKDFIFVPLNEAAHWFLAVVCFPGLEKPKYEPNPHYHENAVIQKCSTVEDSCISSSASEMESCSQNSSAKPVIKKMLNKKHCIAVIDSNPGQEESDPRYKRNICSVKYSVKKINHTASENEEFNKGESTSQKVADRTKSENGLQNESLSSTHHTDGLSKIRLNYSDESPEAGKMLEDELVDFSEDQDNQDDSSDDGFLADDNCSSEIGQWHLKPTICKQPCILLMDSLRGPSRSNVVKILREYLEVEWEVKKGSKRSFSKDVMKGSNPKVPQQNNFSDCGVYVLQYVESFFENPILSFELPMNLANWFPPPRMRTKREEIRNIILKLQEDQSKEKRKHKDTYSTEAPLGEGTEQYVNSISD
# SENP8 block-1: inhibitors of human SENP8 protease; Q96LD8; recombinant SENP8, Nedd8 substrate fluorescence; inhibition, % at 20 µM; 360,000 tested, 0.64% active; AID 602440; in the data active = inhibition mostly above about 40%, no sharp cut-off; inactive = mostly below about 27%
# SENP8 block-2: inhibitors of human SENP8 protease. Q96LD8. purified SENP8, Z-RLRGG-aminoluciferin cleavage, luminescence. inhibition, % at 10 µM. 330,000 tested, 1.2% active; in the data active = inhibition above about 50%
# Platelet DG rel: platelet dense granule release activity; inhibition, %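 (compounds screened at 7.5 µM in platelet-rich plasma)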; human platelet-rich plasma, SFLLRN dense granule ATP release, luminescence; 300,000 tested, 0.22% active;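 active = mean replicate score, as percent of positive control, at or above 50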
# SENP1 inh: SENP1 (human) catalytic domain inhibition; inhibition, % at 10 µM; recombinant SENP1 catalytic domain, CyPet-SUMO1-YPet FRET cleavage; 360,000 tested, 0.21% active; Q9P0U3;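 active = inhibition at least 30% at 10 µM, raw YFP signal under a set limit, fluorescence ratio 0.5 to 1.5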;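 also: 0% = enzyme with DMSO and 100% = no enzyme wells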
# Target sequence (Q9P0U3 419-644 limits assumed): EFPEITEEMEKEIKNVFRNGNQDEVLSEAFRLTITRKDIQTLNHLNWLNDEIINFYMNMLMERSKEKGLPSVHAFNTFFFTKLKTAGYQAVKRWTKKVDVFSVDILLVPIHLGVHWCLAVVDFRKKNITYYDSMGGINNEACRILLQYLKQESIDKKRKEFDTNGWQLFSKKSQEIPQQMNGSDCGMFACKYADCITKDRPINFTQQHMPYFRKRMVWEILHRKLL
#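 Test system: recombinant human SENP1 catalytic domain, His6-tagged / Medium: pH 8 Tris buffer with EDTA, NaCl, BME, BSA, NP40, catalase / Also added: SUMO1 FRET substrate flanked by Cypet and Ypet, 25 nM / Times: 50 min reaction at room temperature / Signal: FRET, CFP and YFP emission / Control set: no-enzyme low control and enzyme-plus-DMSO high control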
# SENP7 block: SENP7 protease inhibition | Q9BQF6 | recombinant SENP7, Z-RLRGG-aminoluciferin luminescence, 40 min | inhibition, % at 5 µM | 330,000 tested, 1.5% active | AID 434973;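 active = inhibition above about 50% at the single test dose, limit read from the data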;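 also: plate controls were DMSO with enzyme for no effect and no enzyme buffer wells for full effect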
# SENP8 conf-1: confirmation of human SENP8 protease inhibitors; shares compounds with SENP7 block; inhibition, % at 12.5 µM; Recombinant SENP8, Z-RLRGG-aminoluciferin luminescence, 60 min; 6,200 tested, 40% active;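 active = mean inhibition across replicates above about 50%, limit read from the data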
# SENP6 conf: human SENP6 inhibition, confirmed; recombinant SENP6, Z-RLRGG-aminoluciferin luminescence; inhibition, % at 12.5 µM; 6,200 tested, 58% active; shares compounds with SENP7 block
# SENP7 conf: confirmation of human SENP7 protease inhibitors. 6,200 tested, 69% active. AID 488917. recombinant SENP7, Z-RLRGG-aminoluciferin luminescence, 40 min. shares compounds with SENP7 block. inhibition, % at 12.5 µM
# Casp3 select: inhibits human caspase-3 in SENP selectivity test; shares compounds with SENP7 block; purified caspase-3, Z-DEVD-aminoluciferin luminescence, 60 min; inhibition, % at 12.5 µM; 6,200 tested, 60% active; AID 488918;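 active = mean inhibition above about 50%, limit read from the data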;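 also: plate controls were enzyme with DMSO for no effect and wells without caspase-3 for full effect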
# Luc interf: interferes with luciferase luminescence in SENP counter-screen. shares compounds with SENP7 block. Pre-incubated SENP8/Z-RLRGG-aminoluciferin, luciferase luminescence interference. inhibition, % at 12.5 µM. 6,200 tested, 39% active. AID 488919;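 active = mean inhibition above about 50% when retested at one dose, limit read from the data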;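 also: plate controls were DMSO wells with completed reaction for no effect and substrate without enzyme for full effect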
# SENP8 conf-2: SENP8 (human) inhibition, single concentration confirmation; shares compounds with SENP8 block-1; inhibition, % at 25 µM; 1,400 tested, 15% active; purified SENP8, Nedd8-AMC/pro-Nedd8 cleavage fluorescence, 30 min; in the data active = inhibition mostly above about 39%, no sharp cut-off; inactive = mostly below about 34%
# SENP1 inh conf: SENP1 (human) inhibition, single concentration confirmation; recombinant SENP1, CyPet-SUMO1-YPet FRET cleavage; shares compounds with SENP1 inh; 520 tested, 34% active; inhibition, % at 10 µM; in the data active = inhibition mostly above about 35%, no sharp cut-off; inactive = mostly below about 32%;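 also: 0% = enzyme with DMSO and 100% = no enzyme control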
# SENP1 kin conf: confirmation of human SENP1 SUMO protease inhibitors, kinetic; shares compounds with SENP1 inh; recombinant SENP1, CyPet-SUMO1-YPet FRET kinetic cleavage; inhibition, % at 10 µM; 520 tested, 26% active; in the data active = inhibition mostly above about 32%, no sharp cut-off; inactive = mostly below about 29%;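 also: 0% = DMSO with enzyme and 100% = no enzyme substrate only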
# Numbers without * were called inactive; nt = not tested or not shown. Most compounds without a hit are left out; they make up all but 2.6% or so of the library.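 The calls were made as follows, unless noted: active = mean inhibition above about 50% in the one-dose retest (limit read from the data); inactive = the rest.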
SMILES,SENP6 block,SENP8 block-1,SENP8 block-2,Platelet DG rel,SENP1 inh,SENP7 block,SENP8 conf-1,SENP6 conf,SENP7 conf,Casp3 select,Luc interf,SENP8 conf-2,others
O=C(CCc1ccccc1)NNc1cc(N2CCCCC2)nc(N2CCCCC2)n1,35,47*,4,13,-25,58*,0,16,-2,-4,-4,51*,
O=C1Cc2ccccc2C(=O)N1OCc1ccc(Cl)cc1,71*,92*,28,-2,-5,52*,12,28,17,15,4,64*,
COC(=O)[C@]12CCCCC=C1N(Cc1ccccc1)C(=O)[C@H](CC(=O)N1CCCCC1)C2,nt,14,nt,nt,2,nt,nt,nt,nt,nt,nt,nt,
CC1CCN(c2ccc(NC(=O)c3ccc([N+](=O)[O-])o3)cc2)CC1,75*,55*,45,0,1,78*,-23,-3,6,11,-3,-1,
O=C(NNc1cc(N2CCCC2)nc(N2CCCC2)n1)c1ccc([N+](=O)[O-])cc1,91*,77*,75*,-8,-14,92*,18,61*,22,-1,-2,75*,
CCN(CC)S(=O)(=O)c1ccc(/C=C/C(=O)OCC(=O)NCc2ccco2)cc1,-7,-6,10,nt,1,-7,nt,nt,nt,nt,nt,nt,
Cc1ccccc1N1C(=O)Cc2ccccc2C1=O,67*,88*,27,3,-2,37,17,57*,33,24,-4,37,
O=[N+]([O-])c1nn(-c2ccc3c(c2)OCCO3)n(O)c1=NCc1ccc(F)cc1Cl,50*,52*,11,11,62*,65*,5,20,28,10,6,21,SENP1 inh conf=2;SENP1 kin conf=9
Cc1c(NC(=O)Cc2ccccc2)cccc1C(=O)NN1C(=O)c2ccccc2C1=O,-21,9,-10,20,-1,-4,nt,nt,nt,nt,nt,nt,
O=S(=O)(c1ccccc1)c1ccc(NCc2ccco2)cc1,18,-92,6,4,-2,7,nt,nt,nt,nt,nt,nt,
O=C(Nc1nccs1)c1cc(-c2ccccc2)nn1-c1ccccc1,7,-62,-5,-3,-1,1,nt,nt,nt,nt,nt,nt,
CCC(=O)Nc1cccc(-c2nc3ccccc3o2)c1,-16,-9,-15,8,3,-7,nt,nt,nt,nt,nt,nt,
CN(C)c1cc(N/N=C\c2ccccc2)nc(N(C)C)n1,76*,51*,34,0,1,71*,61*,76*,36,-3,1,69*,
COc1cc(/C=C2/SC(=S)N(C)C2=O)ccc1OC(=O)c1ccco1,5,34,28,2,34*,66*,8,7,3,16,28,nt,SENP1 inh conf=32;SENP1 kin conf=27
CN(CC(=O)Nc1ccc(N2CCOCC2)cc1)C(=O)C12CC3CC(CC(C3)C1)C2,-18,16,-7,-6,-1,-5,nt,nt,nt,nt,nt,nt,
Cc1ccc(/C=N/NC(=O)c2cc(C)oc2C)cc1,84*,41*,74*,7,3,86*,25,74*,95*,90*,82*,-2,
CNC(=O)c1c(NC(=O)c2cccc(C)c2)sc2c1CCC2,-18,-228,-5,-5,-78,-8,nt,nt,nt,nt,nt,nt,
CC(C)(C)c1ccc(C(=O)NNc2cc(N3CCCCC3)nc(N3CCCCC3)n2)cc1,86*,48*,17,2,-40,74*,13,28,9,2,4,79*,
Nc1nn(-c2ccccc2)c2ccc([N+](=O)[O-])cc12,72*,29,54*,32,32*,75*,75*,72*,91*,85*,73*,nt,SENP1 inh conf=32;SENP1 kin conf=8
Cc1cccc(OCCCC(=O)Nc2ccc(S(=O)(=O)Nc3onc(C)c3C)cc2)c1,-1,-14,7,-3,2,-7,nt,nt,nt,nt,nt,nt,
O=C(O)c1ccc(NC(=S)NC(=O)c2ccc3ccccc3c2)cc1,-9,11,-7,-3,-1,24,nt,nt,nt,nt,nt,nt,
O=C(Nc1ccc2c(c1)OCO2)C(=O)c1c[nH]c2ccccc12,46,14,13,35,31*,81*,13,24,79*,75*,19,nt,SENP1 inh conf=37;SENP1 kin conf=32*
CC(=O)Oc1ccc(/C=C/c2nc3ccccc3c(=O)o2)cc1,96*,-134,95*,83*,52*,99*,74*,79*,55*,68*,50,nt,SENP1 inh conf=-33;SENP1 kin conf=-22
Nc1ccccc1C#Cc1ccc([N+](=O)[O-])cc1,62*,31,42,-6,33*,47,46,46,81*,39,22,nt,SENP1 inh conf=18;SENP1 kin conf=17
CC1CCC2(CC1)NC(=O)N(CC(=O)NC(C)c1ccc(F)c(F)c1)C2=O (stereo not given),10,3,8,nt,0,3,nt,nt,nt,nt,nt,nt,
SMILES,SENP6 block,SENP8 block-1,SENP8 block-2,Platelet DG rel,SENP1 inh,SENP7 block,SENP8 conf-1,SENP6 conf,SENP7 conf,Casp3 select,Luc interf,SENP8 conf-2,others
COc1ccc(CNC(=O)CN(C(=O)c2csnn2)c2ccc(F)cc2)cc1,-3,7,3,5,0,6,nt,nt,nt,nt,nt,nt,
Cc1c(C(=O)NCc2ccc([N+](=O)[O-])cc2)sc(=O)n1Cc1ccc2c(c1)OCO2,nt,1,nt,nt,0,nt,nt,nt,nt,nt,nt,nt,
O=C1C2=C(c3ccccc31)[N+](=O)[C@@H]1CCCC[C@@H]1N2[O-],81*,74*,49,2,3,57*,14,56*,25,15,5,74*,
COc1ccc2nc3ccccc3nc2c1N,87*,78*,53*,-6,5,22,-3,37,75*,73*,47,14,
CC(C)(C)c1ccc(C(O)c2ncc(-c3cccc(F)c3)[nH]2)cc1 (stereo not given),nt,12,nt,nt,0,nt,nt,nt,nt,nt,nt,nt,
CC(C)N(C(=O)CSc1nnc(-c2ccc3c(c2)OCO3)n1C)C(C)C,-2,3,8,-3,-1,-5,nt,nt,nt,nt,nt,nt,
